10 compounds from ChEMBL document CHEMBL1148692, “Synthesis, antiviral and antitumor activity of 2-substituted-5-amidino-benzimidazoles” (Bioorg Med Chem, 2007) can be followed below.

For one assay, the system named is HeLa. Put plainly: Growth inhibition of human HeLa cells by MTT assay. Format: functional, cell-based. The method, boiled down:
(§1)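 Cells were kept as monolayers in DMEM with 10% FBS, 2 mM glutamine and antibiotics at 37 °C under 5% CO₂, and seeded at 1–3 × 10⁴ cells/mL. They were exposed for 72 h to five 10-fold dilutions (10⁻⁸–10⁻⁴ M), with DMSO solvent controls. Growth was read by MTT at 570 nm and expressed as percentage growth relative to time-zero and untreated controls. IC50 was obtained by linear regression from quadruplicates in three experiments.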
On the technique in general: Formazan colour is commonly taken as a measure of viable cells.

Assay [1] in a line: Growth inhibition of human WI38 cells by MTT assay. Format: cell-based. Conditions: WI-38. The method, boiled down: as §1
A further assay has as its system MCF7. Kind of assay: Growth inhibition of human MCF7 cells by MTT assay. Format: functional, cell-based. The method, boiled down:
as §1

A further assay concerns Coxsackievirus B5. Kind of assay: Antiviral activity against Coxsackievirus B5 in GMK cells by MTT assay. Format: functional, organism-based. Conditions: Enterovirus B. The method, boiled down: (§2)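 GMK monolayers were seeded at 10⁵ cells/mL and grown in DMEM with 10% FBS. Compound dilutions from 10⁻⁴ to 10⁻¹⁰ M were added to one-day-old confluent cells, immediately followed by virus at 10 CCID50 in DMEM with 2% serum. Cell lysis was followed microscopically at 24 h and quantified by MTT, as % CPE inhibition versus infected wells without compound. EC50 is the mean of at least two independent MTT experiments.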

A further assay deals with SW-620. Kind of assay: Growth inhibition of human SW620 cells by MTT assay. Format: functional, cell-based. The method in brief:
as §1

The subject of another assay is Human adenovirus 5. Kind of assay: Antiviral activity against Adenovirus 5 in HeLa cells by MTT assay. Format: functional, organism-based. Conditions: in the assay text read “by optical evaluation of CPE” for “by MTT assay”; for EC50: Human mastadenovirus C. The method, boiled down: (§3)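 HeLa monolayers were seeded at 10⁵ cells/mL and grown in DMEM with 10% FBS. Compounds were serially diluted from 10⁻⁴ to 10⁻¹⁰ M and added to one-day-old confluent monolayers, which were then immediately infected at 10 CCID50 in DMEM with 2% serum. Cytopathic effect was scored by optical microscopy at 48 h and compared with untreated infected wells. EC50 is the mean of at least three independent evaluations.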

For another assay, the system named is NCI-H460. Put plainly: Growth inhibition of human H460 cells by MTT assay. Format: functional, cell-based. The method, boiled down: as §1
In another assay the test system is MIA PaCa-2. Put plainly: Growth inhibition of human MiaPaCa2 cells by MTT assay. Format: functional, cell-based. The method in brief: as §1
For a further assay, the system named is Human echovirus 7. Kind of assay: Antiviral activity against Echovirus 7 in GMK cells by MTT assay. Format: functional, cell-based, Echovirus E7. Conditions: Enterovirus B. The method in brief:
as §2

Another assay has as its system Human alphaherpesvirus 1. Put plainly: Antiviral activity against Herpesvirus 1 in HeLa cells by MTT assay. Conditions: in the assay text read “by optical evaluation of CPE” for “by MTT assay”; for EC50: Human alphaherpesvirus 1, HeLa. Format: functional, organism-based. The method in brief: as §3

One may read the IC50 as the concentration that inhibits the measured activity by half. The EC50 is the concentration that produces a half-maximal response. The low end stands for higher potency in that assay, the high end for lower potency in that assay.

The structures appear in SMILES notation. Active and inactive are the calls of the source. The rule behind the calls is not given here.

As to `CC(C)NC(=N)c1ccc2[nH]c(-c3cnc[nH]3)nc2c1`, the IC50 with HeLa is more than 100 µM; in assay [1], more than 100 µM; in the assay on MCF7 it was 26 µM; in the assay with SW-620, more than 100 µM; in the assay on NCI-H460 it was more than 100 µM; in the assay with MIA PaCa-2, more than 100 µM. For the same compound, the EC50 in the assay on Coxsackievirus B5, in the assay on Human echovirus 7 and with Human alphaherpesvirus 1 was more than 100 µM each time. The result in the assay on Human adenovirus 5 was inactive.
As for `c1ccc(-c2nc3cc(C4=NCCN4)ccc3[nH]2)nc1`, the IC50 with HeLa was 16 µM; in assay [1], 12 µM; with MCF7 it was 12 µM; in the assay with SW-620, 19 µM; in the assay on NCI-H460, 22.5 µM; in the assay on MIA PaCa-2, 16 µM. For the same compound, the EC50 with Coxsackievirus B5 was 4.3 µM; with Human adenovirus 5, more than 100 µM; in the assay on Human echovirus 7 it was 0.63 µM; in the assay on Human alphaherpesvirus 1 it was 56.7 µM.
Regarding `CC(C)NC(=N)c1ccc2[nH]c(-c3cccn3C)nc2c1`, the IC50 in the assay on HeLa is more than 100 µM; in [1], more than 100 µM; with MCF7, 20 µM; in the assay on SW-620, more than 100 µM; in the assay on NCI-H460, more than 100 µM; in the assay on MIA PaCa-2, more than 100 µM. Further, the figures for the EC50 in the assay with Coxsackievirus B5 and in the assay on Human echovirus 7 were more than 100 µM and 23.2 µM, respectively. Besides, the outcome in the assay on Human adenovirus 5 and in the assay on Human alphaherpesvirus 1 was inactive.
Turning to `Cn1cccc1-c1nc2cc(C(=N)N)ccc2[nH]1`, the IC50 was 70 µM in the assay with HeLa; more than 100 µM in [1]; 12 µM in the assay on MCF7; 84 µM in the assay on SW-620; more than 100 µM in the assay on NCI-H460; more than 100 µM in the assay on MIA PaCa-2. For the same compound, the EC50 in the assay with Coxsackievirus B5 came to 3.5 µM; in the assay with Human adenovirus 5, 5.9 µM; in the assay on Human echovirus 7, 5 µM; with Human alphaherpesvirus 1, 30 µM.
As for `COc1cc([C@@H]2c3cc4c(cc3[C@@H](O[C@@H]3O[C@@H]5CO[C@@H](C)O[C@H]5[C@H](O)[C@H]3O)[C@H]3COC(=O)[C@H]23)OCO4)cc(OC)c1O` [ETOPOSIDE], the IC50 worked out at 2.9 µM in the assay on HeLa and 0.2 µM in the assay on NCI-H460.
For the compound `CC(C)NC(=N)c1ccc2[nH]c(-c3ccccn3)nc2c1`, the IC50 in the assay on HeLa was more than 100 µM; in assay [1], 20.4 µM; in the assay with MCF7 it was 50 µM; with SW-620, more than 100 µM; in the assay with NCI-H460 it was more than 100 µM; with MIA PaCa-2 it was 79 µM. In addition, the EC50 in the assay with Coxsackievirus B5 was 2.7 µM; with Human adenovirus 5, 15.2 µM; in the assay with Human echovirus 7, 0.33 µM; in the assay on Human alphaherpesvirus 1, more than 100 µM.
Consider `Cn1cccc1-c1nc2cc(C3=NCCN3)ccc2[nH]1`, for which the IC50 was 20 µM in the assay on HeLa; 15.6 µM in assay [1]; 5 µM in the assay with MCF7; 15 µM with SW-620; 38 µM in the assay on NCI-H460; 11.5 µM in the assay on MIA PaCa-2. The EC50 in the assay with Coxsackievirus B5 was more than 100 µM; in the assay on Human adenovirus 5, more than 100 µM; in the assay on Human echovirus 7, more than 100 µM; in the assay with Human alphaherpesvirus 1 it was 28.5 µM.
Consider `N=C(N)c1ccc2[nH]c(-c3ccccn3)nc2c1`, for which the IC50 in the assay on HeLa is 82 µM; in [1], 59.4 µM; with MCF7, not below 100 µM; in the assay with SW-620 it was more than 100 µM; with NCI-H460, more than 100 µM; with MIA PaCa-2, more than 100 µM. Further, the EC50 in the assay on Coxsackievirus B5 was 1.7 µM; in the assay on Human adenovirus 5 it was more than 100 µM; in the assay with Human echovirus 7 it was 3.2 µM; in the assay with Human alphaherpesvirus 1, more than 100 µM.
As to `N=C(N)c1ccc2[nH]c(-c3cnc[nH]3)nc2c1`, the IC50 is more than 100 µM in the assay with HeLa; more than 100 µM in [1]; 7.2 µM in the assay on MCF7; more than 100 µM with SW-620; more than 100 µM with NCI-H460; 34 µM in the assay on MIA PaCa-2. The EC50 with Coxsackievirus B5 and in the assay on Human echovirus 7 was more than 100 µM in each case. The result in the assay on Human adenovirus 5 and in the assay on Human alphaherpesvirus 1 was inactive.
In the case of `c1ncc(-c2nc3cc(C4=NCCN4)ccc3[nH]2)[nH]1`, the IC50 in the assay with HeLa was more than 100 µM; in assay [1] it was more than 100 µM; in the assay on MCF7, not below 100 µM; with SW-620, more than 100 µM; in the assay with NCI-H460, more than 100 µM; in the assay on MIA PaCa-2 it was more than 100 µM. The 50% effective concentration (EC50) in the assay on Coxsackievirus B5, with Human echovirus 7 and in the assay on Human alphaherpesvirus 1 was more than 100 µM in each case. For the same compound, the outcome in the assay with Human adenovirus 5 was inactive.
